# Screening results (PubChem)
# A selection: hits, their analogues and other compounds. The true share with any hit is near 2.3%.
# V1R ag counter – counter-screen for oxytocin receptor agonists: human V1a receptor agonists; P37288; CHO-V1R cells, Fluo-8 calcium fluorescence, agonist mode; 0% DMSO, 100% 3 nM vasopressin; activation, % at 3 µM; 0.25% of 320,000 active;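 active = activation above the mean activation of all tested compounds plus 3 SD, per screening run, cut at about 20% in these data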;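 also: signal is peak over basal fluorescence ratio across a 100 second FLIPR read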
# Target sequence (P37288 whole entry, looked up): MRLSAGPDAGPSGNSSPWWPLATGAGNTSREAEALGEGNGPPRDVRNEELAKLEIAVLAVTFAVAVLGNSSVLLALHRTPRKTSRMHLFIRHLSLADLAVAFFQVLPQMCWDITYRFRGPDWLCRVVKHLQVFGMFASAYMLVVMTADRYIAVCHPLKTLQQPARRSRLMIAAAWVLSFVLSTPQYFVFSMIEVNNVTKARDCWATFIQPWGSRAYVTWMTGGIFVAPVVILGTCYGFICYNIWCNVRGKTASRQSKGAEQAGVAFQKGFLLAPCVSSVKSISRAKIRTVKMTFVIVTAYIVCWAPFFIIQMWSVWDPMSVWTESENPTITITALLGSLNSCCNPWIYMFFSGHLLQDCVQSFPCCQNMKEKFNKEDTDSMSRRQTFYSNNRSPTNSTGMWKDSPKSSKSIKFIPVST
# OXTR agonist – human OXTR agonism; activation, % at 3 µM; CHO-OTR cells, Fluo-8 calcium fluorescence; normalized: DMSO 0%, oxytocin 100%; 0.32% of 320,000 active;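 active = activation above the mean of all tested compounds plus 3 SD, cutoff set per screening run, cut at about 20% in these data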;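 also: peak over basal fluorescence ratio from a 100 s FLIPR kinetic read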
# OXTR potentiator – potentiates the human oxytocin receptor response; CHO-OTR cells, Fluo-8 calcium fluorescence, potentiator mode; 0% = oxytocin EC15, 100% = EC100; activation, % at 3 µM; 0.061% of 320,000 active; AID 2445;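 active = activation above that plate's cutoff, the mean activation of tested compounds plus 3 SD, cut at about 6.6% in these data, passing the limit was not always enough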;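 also: 100% uses oxytocin at 75 nM as the full agonist control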
#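 Assay system: CHO cell line stably expressing human OTR. Reagent: EC15 oxytocin agonist. Dosing: single dose, 3.0 µM nominal final compound concentration. Timing: compound 6 min at room temperature before oxytocin, 100 s read. Signal: kinetic Fluo-8 calcium fluorescence. Controls: oxytocin EC15 low and EC100 high.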
# TAAR1 antag – human TAAR1 antagonism; Q96RJ0; CHO RD-HGA16 TAAR1, Fluo-8 calcium fluorescence, antagonist; inhibition, % at 3 µM; 1.5% of 360,000 active;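 active = inhibition above a per-plate cutoff, the mean inhibition of test compounds on that plate plus 3 SD, cut at about 49% in these data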;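 also: 0% = DMSO plus EC80 beta-PEA response and 100% = DMSO alone without agonist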
#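 System: RD-HGA16 CHO cells with stable hTAAR1 and Gα16 | Probe or stimulus: EC80 β-phenethylamine stimulus | Dosing: 3 µM, single point | Times: Dye loading 75 min at 37 °C, then 30 min room temperature | Measured by: Fluo-8 calcium-sensitive fluorescence | Read-out basis: % inhibition of agonist calcium response | Replicates: n of 1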
# TAAR1 agonist – human TAAR1 agonism | Q96RJ0 | CHO RD-HGA16 TAAR1, Fluo-8 calcium fluorescence; vehicle wells 0%, saturating PEA agonist 100% | activation, % at 3 µM | 0.99% of 360,000 active;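 active = activation above the mean activation of all test compounds in the run plus 3 SD, cut at about 38% in these data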
#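 Assay system: CHO-derived RD-HGA16 cells with stable Gα16 and human TAAR1; timing: 17-24 h seeding, 75 min 37 °C dye, 30 min RT; read-out: % activation from peak over basal fluorescence ratio, DMSO-to-PEA scaled; measured by: kinetic Fluo-8 calcium fluorescence; benchmarks: low control DMSO, high control PEA (EC100); doses: 3 µM single concentration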
# The depositor's hits bear a star; / = no result given.
SMILES,V1R ag counter,OXTR agonist,OXTR potentiator,TAAR1 antag,TAAR1 agonist
COc1cc(OC)c(/C=N/NC(N)=S)cc1Br,-1.0,-2.0,-4.0,-1.8,-1.2
COc1ccc([C@H]2/C=C\CN(S(=O)(=O)c3cccc4cccnc34)[C@@H](C)C(=O)N2Cc2ccc(F)cc2)cc1,0.9,0.6,-13.3,41.4,7.2
CC(C)NC(=O)NC(=O)COC(=O)c1c2c(nc3ccccc13)CCC2,4.6,0.6,-12.2,52.5*,10.1
O=C(COC(=O)c1ccc(O)cc1)Nc1cc(C(F)(F)F)ccc1Cl,8.8,10.4,-9.1,3.7,37.7*
CC(=O)Nc1ccc(S(=O)(=O)N2CCN(C(C)CCc3ccccc3)CC2)cc1 (centres undefined),2.4,1.1,-10.3,-13.9,5.7
O=[N+]([O-])c1ccc(N2CCN(Cc3ccccc3)CC2)s1,1.3,-0.5,-17.1,19.1,0.2
CC(C)CC(=O)N1CC(C)N(C(=O)CC(C)C)CC1C (centres undefined),0.1,-0.5,-2.8,-2.9,2.7
Cc1ccc(NC(=O)c2ccc(OC(=O)c3ccco3)cc2)cc1,0.7,0.2,-6.6,-3.3,3.5
CC[n+]1c(/C=C/N(C)c2ccccc2)oc2ccc(Cl)cc21,6.4,0.7,2.4,-9.5,2.4
CC(C)/C=C1\CC/C(=C\c2ccc(N(C)C)cc2)C1=O,59.2*,69.4*,-16.5,71.7*,56.6*
COc1ccc(CN(C)C(=O)c2cc(-c3ccccc3)nc3ccc(C)cc23)c(OC)c1OC,-0.7,-0.9,-8.7,62.6*,3.6
CCOC(=O)Cc1csc(NC(=O)CSc2nnc(-c3ccncc3)o2)n1,0.9,-0.2,-7.9,1.2,15.8
O=C1N[C@@H](Cc2ccccc2)COC(=O)[C@H](Cc2ccc(F)cc2)C/C=C\C[C@@H]1CC(=O)N(CCO)Cc1ccccc1,-1.0,-1.7,-5.0,25.0,12.2
C/C=C(/C)C(=O)OC1CC(C)(C)C[C@H]2C3=CC[C@@H]4[C@@]5(C)CCC(O[C@@H]6O[C@@H](C(=O)O)[C@@H](O)C(O[C@@H]7OC[C@H](O)[C@@H](O)[C@@H]7O[C@@H]7OC(CO)C(O)[C@@H](O)[C@@H]7O)C6O[C@@H]6OC(CO)C(O)C(O)C6O)[C@@](C)(CO)[C@@H]5CC[C@]4(C)[C@]3(C)CC(O)[C@@]12CO (some centres undefined),22.4*,44.3*,-12.2,/,/
CCN1C(=O)C2(C(C#N)=C(N)Oc3n[nH]c(-c4ccc(Cl)cc4)c32)c2ccccc21 (centres undefined),-0.1,1.4,-0.5,-10.5,0.6
Cc1ccc(-c2c(C(=O)N/N=C/c3ccc(C)o3)nnn2-c2nonc2N)cc1,4.8,3.0,-10.5,5.2,42.8*
O=C(Nc1ccc(F)c(Cl)c1)C1CCCC1,0.5,-2.3,4.9,-13.1,0.3
NC(c1csc(NC(=O)Nc2ccc(OC(F)(F)F)cc2)n1)C1CCCCC1 (centres undefined),/,/,/,8.1,47.4*
CSC(=Nc1ccccc1)N=C(SCc1ccccc1)N(C)C,/,/,/,76.6*,10.0
CCOc1ccc(NC(=O)COC(=O)c2ccc3c(c2)C(=O)N(CCc2ccccc2)C3=O)cc1,1.1,-0.1,-3.2,18.1,38.2*
COc1ccc2sc(-c3ccc(SC)cc3)c(-c3ccc(O)cc3)c2c1,0.3,0.6,-11.9,58.1*,19.6
O=C(NN=C1CCCC1)c1sc2ccccc2c1Cl,-0.4,-0.9,-8.9,1.2,0.1
O=C(/C=C\c1ccco1)Nc1nc(-c2ccc3ccccc3c2)cs1,1.6,-0.6,-5.7,49.3*,8.7
CCCc1cc(=O)oc2c3c(cc(OCC(=O)NCc4ccccn4)c12)OC(C)(C)CC3,-0.9,-0.3,-4.8,49.2*,2.1
Nc1[nH]c(C(=O)c2ccccc2)c(-c2ccccc2C(F)(F)F)c1C(=O)NCc1ccc(F)cc1,/,/,/,-22.0,1.1
SMILES,V1R ag counter,OXTR agonist,OXTR potentiator,TAAR1 antag,TAAR1 agonist
Cc1cccc(NS(=O)(=O)c2ccc(C(=O)NCC(c3ccccc3)N(C)C)cc2)c1C (centres undefined),/,/,/,27.7,42.6*
CC(C)N(c1ccccc1)c1ccc(NC(=O)CCl)cc1,5.4,4.5,-13.9,9.3,8.5
Cc1ccc(C(=O)Nc2cccc(C(=O)NCc3ccccc3)c2)o1,0.9,0.6,-2.0,17.3,2.1
CCN1CCc2c(sc(NC(=O)Cc3ccccc3)c2C(N)=O)C1,0.3,-0.1,-8.6,-40.8,15.9
O=C(COc1ccccc1)Nc1cccc(-c2ccc(N3CCOCC3)nn2)c1,0.2,0.4,1.3,49.0*,10.4
CC(=O)OC1COC(OC2C(O)C(C)OC(OC3C(OC4CCC5(C)C(CCC6(C)C5CC=C5C7CC(C)(C)CCC7(C(=O)O)CCC56C)C4(C)CO)OCC(O)C3O)C2O)C(O)C1OC(C)=O (centres undefined),115.5*,91.8*,-10.9,/,/
CC(O)CN(CC(C)O)c1ccc2c(c1)Cc1cc([N+](=O)[O-])ccc1-2 (centres undefined),/,/,/,79.3*,92.9*
COC(=O)c1cc(S(=O)(=O)N2CCCC(C)C2)c[nH]1 (centres undefined),1.4,-0.4,-6.7,-8.4,1.6
O=C(CSc1nc2ccc(N3CCOCC3)cc2c(=O)n1CCc1ccccc1)NCC1CCCO1 (centres undefined),-0.6,-0.9,-3.4,51.9*,11.4
C/C(=N\NC(=O)c1ccc(N/N=C(\C)c2ccc(O)cc2)cc1)c1ccc(O)cc1,-0.6,0.3,-2.9,56.5*,4.4
COc1ccc(C(O)c2nc(-c3ccc(N(C)C)cc3)cs2)cc1 (centres undefined),/,/,/,40.2,49.1*
COc1cccc(C(C(=O)NC(C)(C)C)N(C(=O)CCC(=O)Nc2cc(C)on2)C(C)(C)C)c1OC (centres undefined),1.6,-1.8,6.4,-6.3,1.9
COc1cc(C2(c3ccc(O)c(OC)c3)C(=O)Nc3c(C)cc(Br)cc32)ccc1O,4.1,5.6,-14.7,51.2*,31.0
O=C(CCSCCC(=O)NN=Cc1ccccc1O)NN=Cc1ccccc1O,/,/,/,48.0,43.6*
Cn1c(=O)oc2cc(S(=O)(=O)Nc3cccc(F)c3)ccc21,1.7,1.5,-0.9,-10.3,2.5
Fc1ccccc1N1CCN(CCCc2ccccc2)CC1,-1.1,-0.3,4.1,-24.9,2.6
CC(=O)c1ccc(Nc2nc(C(N)Cc3ccc(Cl)cc3)cs2)cc1 (centres undefined),/,/,/,6.9,49.7*
O=C(NCCCNC(=O)c1ccccc1Br)c1ccccc1Br,1.7,-0.3,-2.8,-18.0,-0.2
COc1cccc(OCCCCCN2CCOCC2)c1,-0.1,1.2,0.5,9.5,1.7
C=CCN1[C@@H](C)[C@H](c2ccccc2)Oc2cccc(NCC(C)C)c2S1(=O)=O,/,/,/,-21.6,1.5
COc1ccc(N2CCN(c3ncnc4c3[nH]c3ccccc34)CC2)cc1,10.3,13.6,-28.5,66.5*,15.0
Cc1ccc(Cn2c(=N)n(CC(O)COc3ccccc3)c3ccccc32)cc1 (centres undefined),28.2*,28.0*,-11.5,-16.3,13.0
COc1cc2c(cc1OC)/C(=C/C(=O)N1CCOCC1)NC(C)(C)C2,0.6,-1.8,-9.0,11.6,5.0
COc1ccc(-c2cc(C(=O)Nc3c(C)n(C)n(-c4ccccc4)c3=O)c3ccccc3n2)cc1OC,3.2,1.9,-7.1,54.6*,16.8
CC1CCCN(c2ccc(C(=O)OCC(=O)N3c4ccccc4Sc4ccccc43)cc2[N+](=O)[O-])C1 (centres undefined),0.2,0.3,2.3,-5.4,-0.3
O=C(Nc1cccc(S(=O)(=O)NC2=NCCC2)c1)c1cc(-c2ccccn2)nc2ccccc12,0.9,0.3,-0.4,51.5*,12.2
C/C(CC(=O)Nc1ccc2c(c1)OCCO2)=N\NC(=O)Cc1ccccc1,-0.4,-0.3,-10.6,2.1,-2.6
